From PubChem
Efflux pump mplx: inhibitors of Candida antifungal efflux pumps expressed in yeast | S. cerevisiae Candida pump triplex, Nile Red efflux | inhibition, % at 10 µM | 330,000 compounds, 0.44% hits | AID 485275;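 active = plate passing quality check with inhibition over a set limit, or well fluorescence over plate mean plus 4 SD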;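 note: Nile Red retained in pooled yeast measured as flow cytometry median fluorescence; 0% = buffer negative control and 100% = Enniatin B positive control; higher means more Nile Red kept so more efflux inhibition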
Mot1-301 SUMO: blocks SUMOylation pathway, rescuing yeast Mot1-301 growth | S. cerevisiae Mot1-301 growth rescue, ATP luminescence, 38.5C; percent above DMSO median, 100 means doubled | growth rescue, % at 18.8 µM | 320,000 compounds, 1% hits;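 active = every valid replicate shows activation above 250% relative to neutral control wells; inactive = the rest, any valid replicate at or below 250%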;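 note: OY570 slx delta 5 strain wells were the positive control but not used for scaling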
ARNT TACC3 PPI: disrupts binding between human ARNT and TACC3. Q9Y6A5. AlphaScreen His-ARNT PAS-B/GST-TACC3 binding, luminescence; TACC3 fragment carries E629A point mutation. inhibition, % at 9.99 µM. 390,000 compounds, 0.66% hits;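 active = mean inhibition of replicates at least 50% and at least half of replicates each reaching 50%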;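 note: 0% = complete ARNT plus TACC3 wells and 100% = ARNT alone without TACC3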
Cardiac RTF inh: cardiac RTF calcium desensitization; P19429+P45379; inhibition, % at 7.15 µM; 340,000 compounds, 0.12% hits; AID 493244; IANBD-labeled cardiac RTF, Ca2+ fluorescence;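 active = inhibition above the mean inhibition of all tested compounds plus 3 SD, cut at about 17% in these data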;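 note: assay run at fixed EC70 calcium of 1.6 mM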
UCH37 DUB inh: inhibitors of human deubiquitinating enzyme UCH37 | Q9Y5K5 | purified proteasome/UCH37, Ub-AMC cleavage fluorescence | inhibition, % (test concentration not listed) | 330,000 compounds, 0.33% hits;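 active = mean inhibition over replicate wells above about 20%, limit read from the data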;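 note: 0% = compound-free wells with enzyme and 100% = wells lacking proteasome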
Target sequence (Q9Y5K5 whole entry, looked up): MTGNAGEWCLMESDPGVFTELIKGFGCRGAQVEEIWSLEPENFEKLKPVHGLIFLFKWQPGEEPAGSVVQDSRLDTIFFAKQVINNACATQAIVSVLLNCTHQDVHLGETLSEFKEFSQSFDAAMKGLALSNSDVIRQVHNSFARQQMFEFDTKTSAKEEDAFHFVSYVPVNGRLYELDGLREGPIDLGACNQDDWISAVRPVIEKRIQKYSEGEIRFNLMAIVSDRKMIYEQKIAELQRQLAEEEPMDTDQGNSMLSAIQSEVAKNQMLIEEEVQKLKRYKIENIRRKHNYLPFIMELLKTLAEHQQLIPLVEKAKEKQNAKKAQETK
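Signal – fluorescence, ex 355 nm, em 460 nm · System – Proteasome-bound UCH37 · Input – 0.15 nM proteasome as dispensed · Timing – 30 min preincubation with enzyme, 25 min cleavage at room temperature · Read-out basis – percent inhibition of cleavage signal versus uninhibited and no-proteasome wells · Medium – Tris-HCl pH 7.4 with ATP-MgCl2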
RTF Ca sens act: cardiac RTF calcium sensitization; P19429+P45379; IANBD-labeled TnC RTF fluorescence at EC20 calcium; 0% EC20 calcium, 100% full calcium; activation, % at 7.2 µM; 340,000 compounds, 0.24% hits;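 active = activation above the mean over all tested compounds plus 3 SD, cut at about 30% in these data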;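 note: rise in fluorescence read as greater calcium sensitivity of cardiac thin filaments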
Mot1 SUMO dose: yeast SUMO pathway inhibition in dose response | shares compounds with Mot1-301 SUMO | S. cerevisiae Mot1-301 galactose growth, ATP luminescence, 24 h; -100 = growth of slx-deleted rescue strain | growth activity, percent, % at 42 µM | 2,300 tested, under 10 active | AID 493004;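 active = Signal drops as the depositor expects, and the fitted half-maximal dose is no more than ten times the top valid tested dose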;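 note: more negative values mean stronger growth rescue toward the control strain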
An asterisk follows results filed as active; i = inactive; nt = no result shown; + = active, no number; [ ] = another dose, or the depositor's remark. Sampled rows, rich in hits. Any-hit rate of the full collection: about 2.1%.

SMILES | Efflux pump mplx | Mot1-301 SUMO | ARNT TACC3 PPI | Cardiac RTF inh | UCH37 DUB inh | RTF Ca sens act | Mot1 SUMO dose
Cc1cccc(C=NNC(=O)c2ccccc2OCc2cccc(Br)c2)n1 | nt | nt | nt | nt | 5.6 | nt | nt
COc1ccc(CCNC(=O)Cn2nnc(-c3ccc(N4CCOCC4)cc3)n2)cc1OC | 0.1 | 709.9* | 5.6 | -5.6 | -1.7 | -3.7 | -0.4
Cc1ccc(Cn2cccc2C=NNC(=S)Nc2ccc(C)cc2)cc1 | nt | nt | nt | nt | 3.1 | nt | nt
CCC(=NNC(=O)c1ccc(Br)cc1)c1ccccc1 | nt | nt | nt | nt | 4.6 | nt | nt
O=C(c1cc2c(ccc3ccccc32)oc1=O)N1CCCC1 | 0.0 | 495.2* | 1.1 | -0.9 | i | 3.4 | 0.2
C=C(C)Cc1c(C)c(C#N)c2[nH]c3ccccc3n2c1=O | 0.2 | 689.8* | -5.7 | -12.1 | -441.7 | -2.0 | -0.7
CC(=NNC(=O)COc1ccc(C#N)cc1)c1ccccc1OC(F)F | nt | nt | nt | nt | 3.4 | nt | nt
O=C(CCCCCNC(=O)c1ccccc1)NN=Cc1ccc(F)cc1 | nt | nt | nt | nt | 4.0 | nt | nt
O=C(NCc1ccc(F)cc1)C1CC(=O)N(C2CCCCC2)C1 (centres undefined) | -0.1 | -8.1 | -4.4 | -7.1 | 4.1 | 3.0 | nt
COc1cccc(C(=O)C(C#N)=NNc2cccc(-c3ccnc(C)n3)c2)c1 | nt | nt | nt | nt | 9.9 | nt | nt
Cl/C(C=NN1CCN(c2ccccn2)CC1)=C\c1ccccc1 | nt | nt | nt | nt | 1.0 | nt | nt
COc1cc(C(C)=NNC(=O)CSc2nc3ccccc3n2C)ccc1O | nt | nt | nt | nt | 5.3 | nt | nt
O=C(OCCCCOC(=O)c1ccccc1)c1ccccc1 | 0.2 | 528.8* | -3.7 | -7.9 | 2.3 | 6.5 | 0.1
CCN(CC)c1ccc(C(=O)n2cnc3ccccc32)cc1 | 0.1 | -15.3 | nt | -5.9 | nt | 0.5 | nt
c1coc(C2OCC3(CO2)COC(c2ccco2)OC3)c1 (centres undefined) | 0.0 | 522.9* | -11.5 | -6.1 | 0.1 | 11.5 | -0.5
CCCOc1cccc(C(=O)NN=Cc2ccoc2)c1 | nt | nt | nt | nt | 0.8 | nt | nt
COC(=O)c1[nH]c2cc(C)ccc2c1NC(=O)CN1CCN(c2ccccc2OC)CC1 | 0.3 | 492.4* | 25.8 | -4.6 | 0.1 | -1.1 | 0.4[21 µM]
CCC(=O)Nc1ccc(Br)c(Cl)c1 | 0.2 | 702.5* | -2.1 | 0.8 | 1.7 | 1.5 | 0.6
CC1(C)CC(=O)c2cnc(NC(=O)CSc3nc4ccccc4o3)nc2C1 | -0.1 | 851.0* | 4.2 | 0.1 | 0.2 | -6.5 | 1.1
O=C(CN1CC(c2ccccc2)CC1=O)NN=Cc1cc(Br)ccc1O (centres undefined) | nt | nt | nt | nt | -28.3 | nt | nt
O=C(ON=C1CCSc2ccccc21)c1ccccc1 | nt | nt | nt | nt | -2.7 | nt | nt
CN(C(=O)COC(=O)c1cc(-c2ccc(Cl)s2)nc2ccccc12)C1CCS(=O)(=O)C1 (centres undefined) | -0.1 | 511.1* | 2.2 | -3.9 | -196.3 | -0.1 | 0.5
Cc1cc(/C=C2\SC(=S)N(C)C2=O)c(C)n1-c1ccc(O)cc1 | 0.1 | 32.3 | 3.1 | -35.7 | 5.2 | 13.5 | nt
Cc1ccsc1C(=O)NCCc1ccc(S(N)(=O)=O)cc1 | 0.9 | 764.9* | -23.4 | 1.8 | -0.3 | -0.7 | 0.0
CC(C)[C@H](NC(=O)C1(c2ccccc2)CCN(C(=O)OC(C)(C)C)CC1)C(=O)O | 0.1 | 606.9* | -3.4 | -2.7 | 3.0 | 3.0 | 0.4
SMILES | Efflux pump mplx | Mot1-301 SUMO | ARNT TACC3 PPI | Cardiac RTF inh | UCH37 DUB inh | RTF Ca sens act | Mot1 SUMO dose
COCCn1c(SCC(=O)Nc2nc3ccccc3s2)nnc1-c1ccoc1C | -0.2 | 600.9* | -7.6 | -5.2 | 5.2 | 1.4 | 1.0
CCOC(=O)C1CCN(Cc2ccc(OCc3ccccc3)cc2)CC1 | 0.0 | 554.9* | -2.7 | -9.3 | 3.6 | 3.9 | -0.9
CC(C)C(NC(=S)Nc1ccccc1)C(=O)O (centres undefined) | -5.0 | 955.9* | 0.9 | -5.5 | 0.9 | -3.0 | -0.6
COc1cccc(C=NNC(=O)C(=O)N2CCCCCC2)c1OC | nt | nt | nt | nt | 1.0 | nt | nt
COc1cccc(NC(=O)CN2CCN(c3ccccc3F)CC2)c1 | 0.1 | 600.4* | 7.8 | 0.6 | 2.4 | 4.9 | 0.4
Cc1cc(CNC(=O)C2CCC(=O)N(Cc3ccccc3F)C2)on1 (centres undefined) | 0.1 | 654.5* | -4.0 | -2.4 | -0.9 | -2.0 | 0.7
COc1ccccc1CNC(=O)[C@H](C)NC(=O)C1CCN(C(=O)[C@@H](N)CC(C)C)CC1 | 0.2 | 617.8* | -1.0 | 7.3 | nt | 7.3 | -0.2
CCCCC(=O)NCCc1ccc(S(N)(=O)=O)cc1 | 0.1 | + | -5.5 | 3.0 | 2.0 | -0.8 | -0.3
CC(C(=O)N1CCN(C(=O)c2ccco2)CC1)n1sc2ccccc2c1=O (centres undefined) | 0.0 | 379.9* | -6.8 | 3.0 | 2.6 | -6.0 | 1.0
CCCCNC(=O)CNC(=S)N(Cc1ccccc1F)C1CCCCC1 | 0.2 | -23.6 | -7.2 | 8.8 | 1.6 | 0.2 | nt
O=C(CN1CCN(c2ccccc2F)CC1)Nc1nnc(C(F)(F)F)s1 | 0.3 | + | 7.6 | -1.6 | 4.4 | 1.1 | 0.1
COc1ccc(C(=O)N2CCN(c3ccc(NC(=O)c4cccnc4)cc3)CC2)cc1 | 0.1 | 457.7* | -7.9 | 0.9 | 4.4 | 1.4 | 0.5
Cc1ccc(C=NNC(=O)c2ccc(N(C)S(=O)(=O)c3ccccc3)cc2)cc1 | nt | nt | nt | nt | 0.9 | nt | nt
COc1ccc(C=NNC(=O)CCn2nnc3ccccc32)cc1 | nt | nt | nt | nt | 3.8 | nt | nt
Cc1ccc(/C=C2\SC(=S)N(N=Cc3cc([N+](=O)[O-])ccc3O)C2=O)o1 | nt | nt | nt | nt | 14.2 | nt | nt
CCCCOc1ccc(CCC(=O)NN=Cc2ccco2)cc1 | nt | nt | nt | nt | 4.2 | nt | nt
Cc1sc2ncnc(N3CCC(C(=O)NNC(=O)COc4ccccc4F)CC3)c2c1C | 0.1 | 422.1* | 1.4 | -10.1 | -1.1 | -2.1 | -0.3
Cc1ccc(-n2c(SCC(=O)N(C)C3CCS(=O)(=O)C3)nc3ccccc3c2=O)cc1 (centres undefined) | 0.0 | 498.9* | -13.4 | -5.6 | 6.0 | 10.7 | 0.2
Cc1nonc1C(=O)NN=Cc1ccccc1 | nt | nt | nt | nt | 0.9 | nt | nt
Cc1ccc(S(=O)(=O)Oc2ccc(C=NNC(=O)c3nn(C)cc3Cl)cc2)cc1 | nt | nt | nt | nt | 0.8 | nt | nt
